Hits are enriched below; roughly 3.5% of the tested compounds scored in any of these assays.
RGS4 act: RGS4 potentiation or activation | B-score at 10 µM | hit rate 0.92% among 310,000 | HEK293 M3R/inducible RGS4, carbachol calcium flux Fluo4; stronger effect = lower value;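 active = B-score of the integrated calcium signal more than 4 SD below the library mean, with starting fluorescence not abnormally high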;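 also: negative B-score means reduced calcium response which marks RGS4 activation or potentiation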
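System – HEK293 FlpIn-TREx cells, stable M3R, doxycycline-inducible RGS4 · Reagent – ECmax carbachol challenge · Times – compound preincubation 20 min at room temperature before agonist · Technique – Fluo4 fluorescence kinetic imaging of calcium · Measure – B score of integrated Fluo4 ratio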
MrgX1 PAM: allosterically activates human MrgX1 receptor signaling. MrgX1-HEK293, Fluo-4 calcium flux, FDSS; stronger effect = higher value. AID 588675. B-score at 10 µM. hit rate 0.63% among 310,000;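 active = plate-corrected calcium response at least 3 library SD above typical, normal starting fluorescence, not activating the receptor alone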;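 also: compound read alongside a low EC10 to EC30 dose of BAM8-22 agonist; peak minus trough fluorescence over baseline measured at the second addition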
Target sequence (Q96LB2 whole entry, looked up): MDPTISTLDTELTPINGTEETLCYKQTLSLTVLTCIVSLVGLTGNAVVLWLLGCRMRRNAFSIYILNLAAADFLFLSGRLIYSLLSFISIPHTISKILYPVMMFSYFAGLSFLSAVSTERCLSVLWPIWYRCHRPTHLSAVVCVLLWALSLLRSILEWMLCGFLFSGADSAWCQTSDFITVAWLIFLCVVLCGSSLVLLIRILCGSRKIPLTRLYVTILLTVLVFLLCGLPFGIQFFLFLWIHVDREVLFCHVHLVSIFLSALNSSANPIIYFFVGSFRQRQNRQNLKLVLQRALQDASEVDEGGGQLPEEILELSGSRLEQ
MrgX1 antagonist: blocks BAM8-22 activation of human MrgX1 receptor. B-score at 10 µM. Q96LB2. MRGX1-HEK293 calcium flux, Fluo-4, BAM8-22 antagonism; stronger effect = lower value. hit rate 1.3% among 310,000;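 active = calcium-response B-score plate-corrected more than 3 library SD below zero, starting fluorescence within 5 deviations, no agonist response on first addition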;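 also: peak minus trough fluorescence over baseline after final BAM8-22 challenge near maximal dose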
MrgX1 ag: activates human MrgX1 receptor signaling. MrgX1-HEK293 cells, Fluo-4 calcium fluorescence, agonist mode; stronger effect = higher value. AID 588627. hit rate 0.44% among 310,000. B-score at 10 µM. Q96LB2;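 active = calcium response B-score plate-corrected fluorescence ratio at least 3 library SD, with starting fluorescence B-score inside 5 SD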
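times = overnight plating, then 30 min 37 °C plus 30 min room-temperature dye loading | assay system = stable human MrgX1 HEK293 cell line | input = fifteen thousand cells per well | signal = kinetic calcium dye fluorescence, Fluo-4 NW | dosing = compound delivered in addition one of three | read-out = B-scored fluorescence response ratio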
RGS4 inh: inhibitors of human RGS4. P49798. HEK293 M3R/RGS4 inducible, Fluo-4 calcium flux; stronger effect = higher value; triggered by carbachol at its EC20. B-score at 10 µM. hit rate 0.45% among 310,000;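 active = B-score, a plate-corrected calcium signal, over three deviations above library mean, with baseline fluorescence within five deviations of library mean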;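 also: RGS4 expression induced by doxycycline in cells with stable M3 receptor; B-score is computed from the integrated fluorescence ratio over baseline after carbachol; higher B-score means a larger calcium signal and so more RGS4 inhibition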
Target sequence (P49798 whole entry, looked up): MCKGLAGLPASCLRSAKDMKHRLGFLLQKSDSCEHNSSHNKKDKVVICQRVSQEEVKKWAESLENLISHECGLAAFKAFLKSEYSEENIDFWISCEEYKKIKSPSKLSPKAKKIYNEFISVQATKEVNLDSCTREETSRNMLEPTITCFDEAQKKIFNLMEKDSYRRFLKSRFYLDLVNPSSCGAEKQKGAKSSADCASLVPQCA
MrgX1 ant reconf: human MrgX1 receptor antagonism, re-confirmation screen; shares compounds with MrgX1 antagonist; MrgX1-HEK293, BAM8-22 calcium flux, Fluo-4; stronger effect = lower value; remaining BAM8-22 calcium response % of control (stronger effect = lower value), % at 10 µM; hit rate 19% among 2,300;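 active = remaining agonist calcium response no higher than 100% minus 3 SD of agonist-only control wells, with starting fluorescence near control levels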;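 also: agonist BAM8-22 given at a near maximal EC90 to ECmax level; peak minus minimum fluorescence divided by baseline after agonist addition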
HEK293 Ca flux: MrgX1 antagonist counter-screen hit in parental HEK293 cells; fluorescence ratio F(max-min)/F0 at 10 µM; shares compounds with MrgX1 antagonist; hit rate 2% among 4,000; Fluo-4 calcium fluorescence, FDSS;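 active = duplicate-averaged calcium fluorescence ratio at least three times the standard deviation of buffer wells, a nonspecific response in parental cells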
HEK293 Ca counter: MrgX1 allosteric activator counter-screen hit in parental HEK293 cells. parental HEK293 calcium flux, Fluo-4 fluorescence ratio; stronger effect = higher value. shares compounds with MrgX1 antagonist. hit rate 0.4% among 4,000. AID 624114. fluorescence ratio F(max-min)/F0 at 10 µM;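 active = calcium fluorescence ratio, averaged over duplicates, at least 3 SD of the buffer-well ratio, meaning a nonspecific response in receptor-free cells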;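 also: untransfected parental HEK293 lacking MrgX1 used as counterscreen for MrgX1 allosteric activators; fluorescence change taken during the second addition on a kinetic imager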
HEK293 Ca cntr2: activity in parental HEK293 cells lacking MrgX1 receptor. Fluo-4 calcium fluorescence (FDSS); stronger effect = higher value. fluorescence ratio F(max-min)/F0 at 10 µM. hit rate 8.7% among 4,000. AID 624115. shares compounds with MrgX1 antagonist;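 active = calcium fluorescence ratio at least three times the spread of buffer wells, meaning a non-specific response in parental cells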
Starred values were filed as active, the others as inactive; i = inactive; x = not tested or not shown.

SMILES | RGS4 act | MrgX1 PAM | MrgX1 antagonist | MrgX1 ag | RGS4 inh | MrgX1 ant reconf | HEK293 Ca flux | HEK293 Ca counter | HEK293 Ca cntr2
Cc1ccc(C(NC(=O)N2CCOCC2)C(Cl)(Cl)Cl)cc1F (stereo not given) | i | i | -5.3* | i | i | 81%* | i | i | i
Cc1ccc(S(=O)(=O)N2CCCC2C(=O)NCc2ccncc2)cc1 (stereo not given) | i | i | i | i | i | x | x | x | x
O=C(NS(=O)(=O)c1ccc(Cl)cc1)c1ccccc1 | i | i | -4.9* | i | i | i | i | i | i
CSc1ccccc1NC(=O)CN1CCCCC1C (stereo not given) | i | i | i | i | i | x | x | x | x
O=C(O)CCNC(=O)C12CC3CC(CC(C3)C1)C2 | i | i | -8.1* | i | i | i | i | i | i
Cc1ccc(C)c(-c2nnc(NC(=O)CCS(=O)(=O)c3ccc(F)cc3)o2)c1 | i | i | -4.7* | i | i | i | i | i | i
COc1ccc2[nH]cc(CCN=C3SCC(=O)N3C)c2c1 | i | i | i | i | i | x | x | x | x
CC(=O)COc1ncnc2c(Cl)cc(Cl)cc12 | i | i | -4.9* | i | i | i | i | i | i
Cc1ccc(Nc2nc(NCCO)c3ccccc3n2)cc1C | i | i | -6.1* | i | i | 78%* | i | i | i
CC1(C)CC(=O)C(C=Nc2cccnc2)=C(O)C1 | i | i | -4.6* | i | i | i | i | i | i
CC(=O)Nc1ccc(Sc2ncccc2C(=O)Nc2ccc(OC(F)(F)F)cc2)cn1 | i | i | -10* | i | i | i | i | i | i
Cc1ccc(NC(=O)COc2ccccc2C(=O)NCCN(C)C)cc1 | i | i | i | i | i | x | x | x | x
CCOC(=O)/C(C#N)=C/c1c[nH]c2ccccc12 | i | i | i | i | i | x | x | x | x
CN1CCC(NCCC(c2ccc(F)cc2)c2ccc(Cl)cc2)CC1 (stereo not given) | i | i | -4.6* | i | i | i | i | i | i
Cn1cc(S(=O)(=O)CC(=O)Nc2ccc(Br)cc2)c2ccccc21 | i | i | -6.1* | i | i | i | i | i | i
CCC(CC)C(=O)Nc1cccc(C(=O)Nc2ccc(S(=O)(=O)Nc3ccc(C)cc3)cc2)c1 | i | i | i | i | i | x | x | x | x
Cc1ccc(C(c2nnnn2Cc2cccs2)N2CCN(C(=O)c3ccco3)CC2)cc1 (stereo not given) | i | i | i | i | i | x | x | x | x
O=C(c1cc(-c2ccccc2)nc2ccccc12)N1CCOCC1 | i | i | i | i | i | x | x | x | x
CCCc1c(C(=O)NNc2cccc(Cl)c2)cnn1-c1ccccc1 | i | i | i | i | i | x | x | x | x
Brc1ccc(-c2nc3ncccn3c2NC2CCCCC2)o1 | i | i | -5.3* | i | i | i | i | i | i
COc1ccccc1C1C(C#N)=C(N)N(c2cccnc2)C2=C1C(=O)CC(C)(C)C2 (stereo not given) | i | i | -8.8* | i | i | i | i | i | i
CC1(C)CC(=O)C=C(NCc2ccccc2)C1 | i | i | i | i | i | x | x | x | x
O=C(Nc1ccc(F)cc1)Nc1cc(OCC(F)(F)F)cc(OCC(F)(F)F)c1 | i | i | -6* | i | i | 62%* | i | i | i
COCCn1nnnc1C(c1ccc(C(F)(F)F)cc1)N1CCOCC1 (stereo not given) | i | i | -5.6* | i | i | i | i | i | i
Cc1ccc(CN2C(=O)N/C(=C\c3ccc(N4CCOCC4)cc3)C2=O)cc1 | i | i | i | i | i | x | x | x | x
SMILES | RGS4 act | MrgX1 PAM | MrgX1 antagonist | MrgX1 ag | RGS4 inh | MrgX1 ant reconf | HEK293 Ca flux | HEK293 Ca counter | HEK293 Ca cntr2
Nc1ncc2c(n1)-c1ccccc1CC2 | i | i | -4.8* | i | i | i | i | i | i
Cc1cc(NCCO)c2ccccc2n1 | i | i | -4.6* | i | i | i | i | i | i
Cc1ccc2oc(C(=O)Nc3nnc(C)s3)c(C)c2c1 | i | i | -4.7* | i | i | i | i | i | i
CC1CCN(S(=O)(=O)c2cccc(C(=O)NNC(=O)c3ccco3)c2)CC1 | i | i | i | i | i | x | x | x | x
CC(=O)c1c[nH]c2ccc(C)cc2c1=O | i | i | -4.9* | i | i | 70%* | i | i | i
CCc1ccc(NC(=O)C2CC=CCC2C(=O)O)cc1 (stereo not given) | i | i | i | i | i | x | x | x | x
CCOC(=O)C1=C(CN2CCN(C(=O)c3ccco3)CC2)NC(=O)NC1c1ccc(Cl)cc1 (stereo not given) | i | i | i | i | i | x | x | x | x
O=C(NCCOC(=O)c1cccs1)c1cccnc1 | i | i | -7.8* | i | i | i | i | i | i
COc1ccc(-c2cc(C)no2)cc1S(=O)(=O)NCC(C)c1ccccc1 (stereo not given) | i | i | -6.7* | i | i | i | i | i | i
OC1CCN(CC(O)C(F)(F)F)CC1 (stereo not given) | i | i | -5.7* | i | i | i | i | i | i
CN=C(Nc1cc(C)nn1CCC#N)c1ccccc1 | i | i | i | i | i | x | x | x | x
COc1ccccc1N1CCN(Cc2nc(-c3ccc(F)cc3)oc2C)CC1 | i | i | i | i | i | x | x | x | x
COc1cc(NC(=O)c2ccco2)c(OC)cc1NC(=O)Nc1ccccc1Cl | i | i | -5.9* | i | i | i | i | i | i
Cc1ccc2nc(-c3ccc(N4C(=N)SC5CS(=O)(=O)CC54)cc3)sc2c1 (stereo not given) | i | i | -7.3* | i | i | 85%* | i | i | i

Source: PubChem BioAssay (Johns Hopkins Ion Channel Center)
